How the values were obtained:
Plasmodium falciparum [1] = assay: ST_JUDE: Plasmodium falciparum 3D7 EC50 (uM) as measured by SYBR green dye; type: functional, organism-based
Plasmodium falciparum [2] = assay: ST_JUDE: Plasmodium falciparum K1 EC50 (uM) as measured by SYBR green dye; type: functional, organism-based
Plasmodium falciparum [3] = assay: ST_JUDE: Cytotoxicity against Plasmodium falciparum 3D7; type: functional, organism-based
In short: (§1)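 Asexual P. falciparum grown in human erythrocytes, exposed to compounds for 72 h, and growth read as the DNA quantity in treated versus control cultures. Dose-response run at 12 concentrations from 10 μM to 5 nM.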

Plasmodium falciparum [4] = assay: ST_JUDE: Cytotoxicity against Plasmodium falciparum K1; type: functional, organism-based; in short: as §1
Plasmodium falciparum [5] = assay: ST_JUDE: Cytotoxicity against Plasmodium falciparum V1/S; type: functional, organism-based
Toxoplasma gondii = assay: ST_JUDE: Growth inhibition of to Toxoplasma gondii, in human U-2OS cells, as measured by luciferase.; type: functional, organism-based; details: RH, U2OS
In short: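 T. gondii parasites engineered to express luciferase; drug sensitivity read by luminescence.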

Trypanosoma brucei = assay: ST_JUDE: Cytotoxicity using luciferase to measure ATP as an indicator of the viability of Trypanosoma brucei; type: functional, organism-based
Leishmania major = assay: ST_JUDE: Cytotoxicity using Alamar Blue to measure viability of Leishmania major; type: functional, organism-based
In short: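 L. major promastigotes; drug susceptibility read with Alamar Blue.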

[6] = ST_JUDE: Cytotoxicity using luciferase to measure ATP as an indicator of the viability of human foreskin fibroblast cells (BJ); type: toxicity, cell-based
[7] = ST_JUDE: Cytotoxicity using luciferase to measure ATP as an indicator of the viability of human epithelial hepatocellular carcinoma cells (HepG2); type: toxicity, cell-based
[8] = ST_JUDE: Cytotoxicity using luciferase to measure ATP as an indicator of the viability of human epithelial embryonic kidney cells (HEK293); type: toxicity, cell-based
[9] = ST_JUDE: Cytotoxicity using luciferase to measure ATP as an indicator of the viability of human Burkitt''s lymphoma lymphoblast cells (Raji); type: toxicity, cell-based
Plasmodium falciparum [10] = assay: ST_JUDE: Cytotoxicity against Plasmodium falciparum W2; type: functional, organism-based
Plasmodium falciparum [11] = assay: ST_JUDE: Cytotoxicity against Plasmodium falciparum SB-A6; type: functional, organism-based
Plasmodium falciparum [12] = assay: ST_JUDE: Cytotoxicity against Plasmodium falciparum D10 transfected with yeast DHOD; type: functional, organism-based

Compound	EC50 (Plasmodium falciparum [1]) [µM]	EC50 (Plasmodium falciparum [2]) [µM]	other results
Cc1ccc2nc(Nc3nc(O)c4ccccc4n3)nc(C)c2c1	6.29	4.56	–
O=C(NC(c1cccc([N+](=O)[O-])c1)c1cc(Cl)c2cccnc2c1O)c1cccnc1 (configuration not stated)	4.65	2.73	–
CCOc1ccc(-c2nonc2NC(=O)CC(C)C)cc1OCC	3.14	3.78	–
O=[N+]([O-])c1ccc2c(c1)c1ccccc1n2Cc1ccccc1O	1.26	1.25	EC50 (Plasmodium falciparum [3]): 1.3 µM; EC50 (Plasmodium falciparum [4]): 1.07 µM; EC50 (Plasmodium falciparum [5]): > 9.06 µM; EC50 (Toxoplasma gondii): > 19.3 µM; EC50 (Trypanosoma brucei): 24.5 µM; EC50 (Leishmania major): > 15.1 µM; EC50 [6]: > 35.3 µM; EC50 [7]: > 35.3 µM; EC50 [8]: > 35.3 µM; EC50 [9]: 18.2 µM; EC50 (Plasmodium falciparum [10]): 3.7 µM; EC50 (Plasmodium falciparum [11]): 2.32 µM; EC50 (Plasmodium falciparum [12]): 1.8 µM
O=C(Nc1ccccc1-c1nc2ccccc2s1)C(Cl)(Cl)Cl	> 15	2.69	–
CC(C)CN1C(=O)c2ccccc2C(C(=O)Nc2cccc(C(F)(F)F)c2)C1c1cccs1 (configuration not stated)	–	–	EC50 (Toxoplasma gondii): > 25.9 µM; EC50 (Trypanosoma brucei): 3.3 µM; EC50 (Leishmania major): > 20.2 µM; EC50 [6]: > 47.2 µM; EC50 [7]: 37.7 µM; EC50 [8]: > 47.2 µM; EC50 [9]: > 47.2 µM
Cc1cc(Nc2ccc(C)c(F)c2)n2nc(C)nc2n1	1.29	3.09	–
CN1C=CC(=Cc2sc3ccccc3[n+]2C)C=C1	0.873	0.389	–
O=C1CC(C(=O)N2CCC(c3nc(-c4cccnc4)ncc3-c3ccccc3)CC2)c2ccccc21 (configuration not stated)	2.73	4.09	–
Cc1ccc(C(C)C)c(OCc2nc3ccccc3n2C)c1	> 15	> 15	–
COc1cccc(C2C(C(=O)Nc3ccccc3C)=C(C)Nc3nnnn32)c1 (configuration not stated)	> 15	> 15	–
O=C1CC(O)(C(F)(F)C(F)(F)F)Oc2ccccc21 (configuration not stated)	2.57	2.48	–
Cc1ccccc1NC(=O)Nc1ccnn1C1CCN(Cc2ccc(OC(C)C)cc2)CC1	6.74	> 15	–
CC(=O)OCCCCCCCCCCC[N+]1(C)CCCCC1	> 15	5.48	–
CC(C)(C)c1ccc(O)c(CN2CCN(c3ccccc3)CC2)c1	1.1	0.51	–
Oc1ccc(I)cc1/C=C/c1cc(O)c2ccccc2n1	> 15	5.34	–
S=C(N/N=C(/c1ccccc1)c1ccccn1)Nc1ccccc1	0.317	0.48	–
C=CCn1c(=N)n(CC(O)COc2cccc(C)c2)c2ccccc21 (configuration not stated)	7.13	> 15	–
CN(C)CCNC(=O)c1[nH]c2ccccc2c1Sc1ccc(Cl)cc1	4.53	3.5	–
CCN(CC)CCNC(=O)c1cc2c(-c3cccc(OC)c3)nn(C)c2s1	4.04	> 15	–
COc1cccc(NC(=O)C2c3ccccc3C(=O)N(CC(C)C)C2c2cccs2)c1 (configuration not stated)	0.175	–	EC50 (Toxoplasma gondii): > 22.3 µM; EC50 (Trypanosoma brucei): 7.54 µM; EC50 (Leishmania major): > 17.5 µM; EC50 [6]: > 40.8 µM; EC50 [7]: > 40.8 µM; EC50 [8]: > 40.8 µM; EC50 [9]: > 40.8 µM
Cc1ccccc1-c1cnc(-c2cccnc2)nc1C1CCN(C(=O)CCCc2cccs2)CC1	5.76	4.53	–
Cn1c(-c2ccc(F)cc2)[n+](C)c2ccccc21	1.88	3.79	–
COC(=O)Nc1ccc(S(=O)(=O)ON=C2C=C(C(C)(C)C)C(=O)C(C(C)(C)C)=C2)cc1	6.84	0.389	–
Cc1cc(O)nc(Nc2nc(C)c3cccc(C)c3n2)n1	> 15	> 15	–
CCOC(=O)c1cccc(NC(=O)CC2C(=O)N(c3ccc(F)cc3)C(=O)N2C2CCCC2)c1 (configuration not stated)	0.344	0.984	–
COc1ccc2cc(C(=O)C3CCCN(C4CCN(C(C)C)CC4)C3)ccc2c1 (configuration not stated)	7.92	> 15	–

Compound	EC50 (Plasmodium falciparum [1]) [µM]	EC50 (Plasmodium falciparum [2]) [µM]	other results
Cc1cccc(N2COc3ccc(C(C)(C)C)cc3C2)c1	> 15	> 15	–
CC(C)CN(CC(C)C)S(=O)(=O)c1ccc(C(=O)Nc2nc(-c3ccccn3)cs2)cc1	> 15	3.28	–
CCCCc1ccc(NC(=O)Cc2csc(NC(=O)c3cc(OC)cc(OC)c3)n2)cc1	> 15	> 15	–
CC(NC(=S)Nc1cccc([N+](=O)[O-])c1)c1ccc(C(C)(C)C)cc1 (configuration not stated)	> 15	6.22	–
CCOC(=O)c1ccc(Nc2nc3nonc3nc2O)cc1	> 15	> 15	–
Oc1ccc(Br)c2c1NC(c1ccc(Cl)cc1)C1CC=CC21 (configuration not stated)	3.89	1.57	–
C[n+]1ccccc1/C=C/c1ccc(Br)cc1	1.4	1.46	–
Cc1cccc(NC(=O)CSc2nc3c4ccccc4nc-3c(O)n2-c2ccc([N+](=O)[O-])cc2)c1	> 15	4.68	–
CCOC(=O)C1=C(C)N=c2s/c(=C\c3cc(Cl)ccc3O)c(=O)n2C1c1ccc(OC)cc1 (configuration not stated)	> 15	> 15	–
Cc1ccc(N2C(=O)CC(Sc3nccc(C)n3)C2=O)cc1 (configuration not stated)	> 15	> 15	–
CC(Cc1ccccc1)NC1=NS(=O)(=O)c2cc([N+](=O)[O-])ccc21 (configuration not stated)	1.58	> 15	–
CC(C)Cc1cc(C(=O)NCC2Cc3cc(Cl)cc(-c4ccncc4)c3O2)no1 (configuration not stated)	> 15	6.45	–
CCN(CC)c1cc(C)c2cc(NC(=O)c3cccc([N+](=O)[O-])c3)ccc2n1	0.59	> 15	–
Cc1sc(NC(=O)CSc2ccc(Cl)cc2)nc1-c1ccccc1	> 15	> 15	–
COc1ccc(NC(=O)Cn2ncc3c(=O)oc4ccc(C)cc4c32)cc1	> 15	> 15	–
CCOc1cc(C2CC(=O)NC3=C2C(=O)CC(c2ccc(OC)cc2)C3)cc(Br)c1O (configuration not stated)	1.13	1.53	–
O=C(Nc1ccc(-c2nc3ccccc3[nH]2)cc1)[C@H](Cc1ccccc1)N1Cc2ccccc2C1=O	2.56	> 15	–
COc1cccc(C(=O)NC(c2ccc([N+](=O)[O-])cc2)c2c(O)ccc3ccccc23)c1 (configuration not stated)	> 15	5.25	–
COc1ccc(OC)c(Nc2nc(NCCO)c3ccccc3n2)c1	> 15	> 15	–
NS(=O)(=O)c1ccc(NC(=O)Cc2ccc([N+](=O)[O-])cc2)cc1	> 15	> 15	–
O=[N+]([O-])c1cccc(C2Nc3ccccc3-c3nc4ccccc4n32)c1 (configuration not stated)	3.69	4.27	–
COc1ccc(C2C(C(=O)OC(C)C)=C(C)N=c3s/c(=C\c4cc(Cl)ccc4O)c(=O)n32)cc1 (configuration not stated)	7	0.331	–
CCOC(=O)C(C)Sc1nc2ccccc2c(=O)n1CC1CCCCC1 (configuration not stated)	> 15	> 15	–
COCCn1/c(=N/C(=O)CSCC(=O)Nc2cc(C)on2)sc2cc(OC)ccc21	> 15	> 15	–
CN(C)c1ccc(C(O)(c2ccc(N(C)C)cc2)c2ccc(N(C)C)cc2)cc1 [METHYLROSANILINE]	0.62	0.178	–
O=C(N/N=C/c1ccc([N+](=O)[O-])o1)c1ccc(O)cc1 [NIFUROXAZIDE]	> 15	3.77	–
O=C(CCCCCN1C(=O)c2cccc3cccc(c23)C1=O)NO [SCRIPTAID]	3.78	2.22	–

From ChEMBL document CHEMBL1154198, “Chemical genetics of Plasmodium falciparum” (Nature, 2010)
